Experimental data reported in ChEMBL document CHEMBL1799956, “Convergent synthesis and biological evaluation of 2-amino-4-(3',4',5'-trimethoxyphenyl)-5-aryl thiazoles as microtubule targeting agents” (J Med Chem, 2011).
Calls of active or inactive are those of the source. No cut-off for these calls is given here.

Legend:
Bos taurus = organism: Bos taurus; assay: Displacement of [3H]colchicine from bovine brain tubulin at 5 uM
In short: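 [3H]colchicine binding inhibition with tubulin at 1 μM, [3H]colchicine at 5 μM and test compound at 5 μM.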

Tubulin (Homo sapiens) [1] = molecular target: T1, Tubulin (Homo sapiens) (UniProt P68371+Q9H4B7+P0DPH7+P68366+Q13509+Q71U36+P04350+Q3ZCM7+P07437+P68363+Q9BQE3+Q6PEY2+Q13885+Q9BVA1+Q9BUF5); assay: Induction of microtubule disassembly with spherical morphology in human HeLa cells at 10 nM after 48 hrs using DAPI-staining by fluorescence microscopy; type: cell-based
In short: (§1)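 HeLa cells were exposed to 10 or 100 nM compound for 24 or 48 h, then fixed. Microtubules were stained with FITC-conjugated anti-β-tubulin antibody and imaged by confocal/fluorescence microscopy at 60× magnification.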

[2] = Antiproliferative activity against human taxol-resistant A549-T12 cells assessed as growth inhibition after 72 hrs by MTT assay; type: functional, cell-based; settings: A549, 72 h
Jurkat [3] = assay: Induction of apoptosis in human Jurkat cells assessed as formation of large cytoplasmic vacuoles at 100 uM after 24 to 48 hrs using Giemsa's staining by microscopic analysis; type: functional, cell-based
In short: (§2)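 Giemsa staining, then light-microscope examination of cell morphology. HeLa and Jurkat cells were exposed to compound for 24 and 48 h. Magnification 60×.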

HeLa [4] = assay: Induction of apoptosis in human HeLa cells assessed as increase in phospho-gammaH2AX expression at […] after 24 hrs by Western blot analysis; type: functional, cell-based
In short: (§3)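 HeLa treated for 24 or 48 h; whole-cell lysates run on SDS-PAGE and blotted for phospho-γH2AX (Ser139).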

HeLa [5] = assay: Induction of apoptosis in human HeLa cells assessed activation of caspase 9 at 10 to 100 nM after 48 hrs by Western blot analysis
HT-29 = assay: Antiproliferative activity against human HT-29 cells assessed as growth inhibition after 72 hrs by MTT assay; type: functional, cell-based; settings: HT-29, 72 h
HeLa [6] = assay: Induction of apoptosis in human HeLa cells assessed as increase in phospho-gammaH2AX expression at […] after 48 hrs by Western blot analysis; type: functional, cell-based; in short: as §3
HeLa [7] = assay: Induction of apoptosis in human HeLa cells assessed as formation of large cells at 100 uM after 24 to 48 hrs using Giemsa's staining by microscopic analysis; type: functional, cell-based
In short: (§4)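 HeLa treated 48 h, Giemsa stained and examined by light microscopy at 60× magnification.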

HeLa [8] = assay: Induction of apoptosis in human HeLa cells assessed activation of caspase 2 at 10 to 100 nM after 24 hrs by Western blot analysis
Jurkat [9] = assay: Antiproliferative activity against human Jurkat cells assessed as growth inhibition after 72 hrs by MTT assay; type: functional, cell-based
HeLa [10] = assay: Induction of apoptosis in human HeLa cells assessed as increase in propidium iodide-positive cells after 48 hrs by annexin-V-FITC and propidium iodide staining based flow cytometry; type: functional, cell-based
In short: (§5)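 Biparametric flow cytometry after annexin-V immunolabelling plus propidium iodide, separating live, early apoptotic, late apoptotic and necrotic cells; HeLa incubated for 24 or 48 h.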

Jurkat [11] = assay: Induction of apoptosis in human Jurkat cells assessed as abnormal mitotic figures at 100 uM after 24 to 48 hrs using Giemsa's staining by microscopic analysis; type: functional, cell-based; in short: as §2
HeLa [12] = assay: Induction of apoptosis in human HeLa cells assessed as decrease in Bcl2 expression at […] after 48 hrs by Western blot analysis; type: functional, cell-based
In short: (§6)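 Treated HeLa whole-cell lysates separated by SDS-PAGE and immunoblotted for PARP cleavage, Bcl-2, Bax, pro-caspase-9 and pro-caspase-2.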

HeLa [13] = assay: Induction of apoptosis in human HeLa cells assessed as multinucleation at 100 uM after 24 to 48 hrs using Giemsa's staining by microscopic analysis; type: functional, cell-based; in short: as §2
Jurkat [14] = assay: Cell cycle arrest in human Jurkat cells assessed as increase of cell population at G2/M phase after 24 hrs using propidium iodide staining by flow cytometry; type: functional, cell-based
HeLa [15] = assay: Cell cycle arrest in human HeLa cells assessed as decrease of cell population at S phase at 100 nM after 24 hrs using propidium iodide staining by flow cytometry; type: functional, cell-based
HeLa [16] = assay: Induction of apoptosis in human HeLa cells assessed as abnormal mitotic figures at 100 uM after 24 to 48 hrs using Giemsa's staining by microscopic analysis; type: functional, cell-based; in short: as §4
A549 [17] = assay: Antiproliferative activity against human A549 cells assessed as growth inhibition after 72 hrs by MTT assay; type: functional, cell-based; settings: A549, 72 h
HeLa [18] = assay: Induction of apoptosis in human HeLa cells assessed activation of caspase 2 at 10 to 100 nM after 48 hrs by Western blot analysis
[19] = Inhibition of bovine brain tubulin polymerization after 20 mins by turbidimetric analysis; set-up: species or system Bos taurus
In short: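 Purified tubulin at 10 μM was used for the assembly (polymerization) inhibition assay. IC50 is the concentration inhibiting assembly.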

HeLa [20] = assay: Induction of apoptosis in human HeLa cells assessed as increase in mitochondrial ROS production at 100 nM after 48 hrs using hydroethidine staining by flow cytometry; type: functional, cell-based
HeLa [21] = assay: Induction of apoptosis in human HeLa cells assessed as multinucleation at 10 uM after 24 to 48 hrs using Giemsa's staining by microscopic analysis; type: functional, cell-based; in short: as §2
HeLa [22] = assay: Cell cycle arrest in human HeLa cells assessed as increase of cell population at G2/M phase after 24 hrs using propidium iodide staining by flow cytometry; type: functional, cell-based
A549 [23] = assay: Fold resistance, ratio of IC50 for human taxol-resistant A549-T12 cells to IC50 for human A549 cells; type: functional
HeLa [24] = assay: Induction of apoptosis in human HeLa cells assessed as reduction in p53 expression at […] after 48 hrs by Western blot analysis; type: functional, cell-based
In short: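 Western blot of HeLa whole-cell lysates, separated by SDS-PAGE and probed with antibodies to p-γH2AX Ser139, p53 and p21waf/cip1. Cells were treated at the indicated concentrations for 24 or 48 h.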

HeLa [25] = assay: Induction of apoptosis in human HeLa cells assessed as increase in annexin-V positive cells after 24 hrs by annexin-V-FITC and propidium iodide staining based flow cytometry; type: functional, cell-based; in short: as §5
HeLa [26] = assay: Induction of apoptosis in human HeLa cells assessed as cleavage of PARP at 10 to 100 nM by Western blotting; settings: TDE = time-dependent effect
Tubulin (Homo sapiens) [27] = molecular target: T1, Tubulin (Homo sapiens); assay: Induction of microtubule disassembly in human HeLa cells assessed as complete loss of microtubules at 100 nM after 24 hrs using DAPI-staining by fluorescence microscopy; type: cell-based; in short: as §1
HeLa [28] = assay: Induction of apoptosis in human HeLa cells assessed as decrease in Bax expression at […] after 24 hrs by Western blot analysis; type: functional, cell-based; in short: as §6
HeLa [29] = assay: Induction of apoptosis in human HeLa cells assessed as abnormal mitotic figures at 10 uM after 24 to 48 hrs using Giemsa's staining by microscopic analysis; type: functional, cell-based; in short: as §4
HeLa [30] = assay: Cell cycle arrest in human HeLa cells assessed as decrease of cell population at S phase at 1 to 100 nM after 48 hrs using propidium iodide staining by flow cytometry; type: functional, cell-based

CCOc1ccc(-c2sc(N)nc2-c2cc(OC)c(OC)c(OC)c2)cc1
inhibition (Bos taurus): 95%
Activity (Tubulin (Homo sapiens) [1]): Active
IC50 [2]: 0.2 nM
Activity (Jurkat [3]): Active
Activity (HeLa [4]): Active
Activity (HeLa [5]): inactive
IC50 (HT-29): 38.2 nM
Activity (HeLa [6]): Active
Activity (HeLa [7]): Active
Activity (HeLa [8]): Active
IC50 (Jurkat [9]): 0.14 nM
Activity (HeLa [10]): Active
Activity (Jurkat [11]): Active
Activity (HeLa [12]): Active
Activity (HeLa [13]): Active
Activity (Jurkat [14]): Dose-dependent effect
Activity (HeLa [15]): Active
Activity (HeLa [16]): Active
IC50 (A549 [17]): 0.09 nM
Activity (HeLa [18]): Active
IC50 [19]: 610 nM
Activity (HeLa [20]): Active
Activity (HeLa [21]): Active
Activity (HeLa [22]): Dose-dependent effect
Ratio IC50 (A549 [23]): 2.2
Activity (HeLa [24]): Active
Activity (HeLa [25]): Dose-dependent effect
Activity (HeLa [26]): tde
Activity (Tubulin (Homo sapiens) [27]): Active
Activity (HeLa [28]): inactive
Activity (HeLa [29]): Active
Activity (HeLa [30]): Active
